HDAC3 inhib: HDAC3 deacetylase inhibitors, primary screen, biochemical, fluorescence, cell-free homogeneous; Histone deacetylase 3 (Homo sapiens), O15379; recombinant HDAC3, fluorogenic peptide/trypsin coupled; inhibition, % at 8.3 µM; 0.15% of 320,000 active; in the data active = inhibition above about 26%, passing the limit was not always enough; inconclusive = no clear call, values can overlap the other calls
Target sequence (O15379 whole entry, looked up): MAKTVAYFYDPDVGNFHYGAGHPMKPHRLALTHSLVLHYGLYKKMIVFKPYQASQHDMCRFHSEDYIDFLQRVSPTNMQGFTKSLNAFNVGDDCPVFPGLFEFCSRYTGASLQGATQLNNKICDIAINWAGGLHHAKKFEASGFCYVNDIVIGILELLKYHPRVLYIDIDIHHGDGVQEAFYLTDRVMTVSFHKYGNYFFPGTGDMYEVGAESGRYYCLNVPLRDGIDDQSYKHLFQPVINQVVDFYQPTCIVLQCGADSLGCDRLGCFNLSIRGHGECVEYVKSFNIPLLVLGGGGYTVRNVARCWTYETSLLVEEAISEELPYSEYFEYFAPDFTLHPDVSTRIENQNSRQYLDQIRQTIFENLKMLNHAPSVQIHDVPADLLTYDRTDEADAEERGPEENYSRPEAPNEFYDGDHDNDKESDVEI
Arrestin-AP2 inh: inhibitors of beta-arrestin/AP2 binding, primary screen, biochemical, GPCR trafficking, flow cytometry | beta-arrestin 1 C-terminal peptide binding to AP2 beta2-adaptin appendage (human) | FITC-arrestin peptide / GST-AP2 beads; AP2 beta2 appendage carries R879A mutation | inhibition, % at 10 µM | 0.31% of 340,000 active;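 active = inhibition above a set limit, near 3 SD of compounds lacking own fluorescence, cut at about 54% in these data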;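 note: plate controls were DMSO wells for no effect and 5 µM unlabelled arrestin peptide for full effect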
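System: GST-tagged AP2 beta2-adaptin appendage (R879A) on 4 µm glutathione beads / Reagent: FITC-arrestin peptide, 50 nM / Detection: HyperCyt-sampled flow cytometry, FL1 channel, ex 488/em 535 nm / Timing: 12 min plus 1 h, RT / Buffer or medium: PBS plus Tween 20 (0.05%) and BSA (0.1%)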
LANA-H2A inh: blockers of LANA interaction with H2A/H2B – biochemical, FP readout, HTS, primary screen. Protein LANA1 (Human herpesvirus 8 type P (isolate GK18)), Q9QR71. cell-free LANA-H2A/H2B peptide, fluorescence polarization. inhibition, % (test concentration not listed). 0.6% of 320,000 active. AID 2629, 2010; in the data active = inhibition mostly above about 10%, no sharp cut-off; inactive = mostly below about 6.7%
T cell modulator: modulators of CD8 T cell-vesicle binding, primary screen, mouse 2C CD8+ T cells, flow cytometry | 2C CD8+ T cell-vesicle binding; stronger effect = lower value | response (vesicle binding), % at 7 µM | 0.068% of 330,000 active | AID 2052, 2009;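 active = response, share of CD8 T cells binding vesicles, and their 90th percentile fluorescence all below set limits, cut at about 80% in these data, passing the limit was not always enough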;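 note: values below 100% mean blocked vesicle binding to the CD8+ T cells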
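Read-out – percent CD8+ FL2 mean versus row control · System – murine 2C transgenic CD8+ T lymphocytes · Times – 1.5 h cell–vesicle binding at 37 °C, then 20 min icy labelling · Control set – naked vesicles low, QL9 vesicles with vehicle high · Detection – cytometric PE anti-B7-1 and Alexa647 anti-CD8 signals after 1% paraformaldehyde fixation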
Pemphigus Ab inh: inhibitors of pemphigus antibody binding to DSG3, primary screen, biochemical, bead-based, flow cytometry, scFv-GFP | Desmoglein-3 (Homo sapiens), P32926 | DSG3-coupled beads, scFv-anti-DSG3-GFP binding; stronger effect = lower value | binding (percent of control), % at 10 µM | 0.48% of 310,000 active | AID 588358, 2011;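 active = binding more than 3 SD below its plate's average and above zero; inconclusive = below that plate limit but binding exactly zero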;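 note: hits lower antibody fragment binding to DSG3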
Numbers without * were called inactive; i = inactive; ? = inconclusive; · = no result shown; + = active, no number. Sampled rows, rich in hits. Any-hit rate of the full collection: about 1.5%.

SMILES	HDAC3 inhib	Arrestin-AP2 inh	LANA-H2A inh	T cell modulator	Pemphigus Ab inh
O=C(Nc1ccc(Nc2ccccc2)cc1)c1ccc(Br)cc1	2	11	-4	291	95*
Cn1c(OCc2ccco2)nc2c1c(=O)n(Cc1ccc(Cl)c(Cl)c1)c(=O)n2C	12	81*	-2	257	98
CCc1ccc(CN(C)C(=O)C2CCC(=O)N(CCc3ccc(OC)cc3)C2)nc1 (stereo not drawn)	-6	2	29*	525	125
COc1ccc(C2(SCC(N)C(=O)O)c3ccccc3-c3ccccc32)cc1 (stereo not drawn)	·	6	·	·	72*
O=C(Oc1ccccc1/C=C\C(=O)c1cc2ccccc2o1)c1cccc(F)c1	10	14	17*	241	100
O=C(NCc1ccc2c(c1)OCO2)C(=O)NCC1OCCCN1S(=O)(=O)c1ccc(F)cc1 (stereo not drawn)	3	6	-1	195	103
CCCC(=O)n1nc(-c2ccc(Cl)cc2)nc1SC	32*	-61	12	249	99
COC(=O)c1ccc(NC(=O)COC(=O)c2cccc3c(=O)c(C)c(-c4ccccc4)oc23)cc1	-3	-1	3	155	84
Cc1nn(Cc2ccccc2)c(C)c1C(=O)N1CCN(S(=O)(=O)/C=C/c2ccccc2)CC1	-4	-16	2	207	·
COc1cc(C(=O)NNC(=O)CCOc2ccccc2)cc(OC)c1OC	-5	3	17*	468	104
CC1(C)CC2(OC2c2ccccc2)C(=O)c2ccccc21 (stereo not drawn)	·	·	·	·	106
COc1ccc(NC(C)=O)cc1S(=O)(=O)NCCc1ccccn1	0	1	30*	270	100
COc1ccccc1CCC(=O)OCC(=O)N1c2ccccc2NC(=O)C1(C)C	-1	1	·	528	109
CCOc1ccc(NC(=O)CN(C)C(=O)CN2C(=O)c3ccc([N+](=O)[O-])cc3C2=O)cc1OCC	·	6	·	·	92
Oc1ccc(C[C@@H]2CNCCN2CCc2cc(C(F)(F)F)cc(C(F)(F)F)c2)cc1	5	10	3	421	106
COc1ccc(C(C#N)=Cc2ccccc2OC)cc1	·	·	·	·	104
Cc1nc2sccn2c(=O)c1CCN1CCC(=C(c2ccc(F)cc2)c2ccc(F)cc2)CC1	3	-7	8.3*	715	118
CCOC(=O)/C(=N\O)C1=NC(C)(C)Cc2ccccc21	0	-4	-3	423	85
CCC(=O)c1cc(Br)ccc1OCC(=O)N1CCN(S(=O)(=O)c2ccccc2)CC1	·	28	·	·	·
CCN(C(=O)CSc1nnc(SC)s1)c1c(N)n(Cc2ccccc2)c(=O)[nH]c1=O	-4	31	1	274	·
CCOC(=O)C1=CN(Cc2ccco2)S(=O)(=O)N(C)C1c1ccc(F)c(Cl)c1 (stereo not drawn)	·	17	·	·	102
Cc1ccccc1NC(=O)Nc1nc2ccc(S(C)(=O)=O)cc2s1	0	28	1	184	74*
CCOc1ccc(-c2c(C#N)c(N)nc3sc(C(=O)c4ccccc4)c(N)c23)cc1	-4	6	11*	142	102
O=C(COC(=O)c1ccc(S(=O)(=O)N2CCCCC2)cc1)NC1CCCCC1	·	·	·	·	102
O=C(O)/C(=C\c1cccc(OCc2ccccc2)c1)c1ccc(F)cc1	3	6	10*	413	106
SMILES	HDAC3 inhib	Arrestin-AP2 inh	LANA-H2A inh	T cell modulator	Pemphigus Ab inh
Cc1cc(C)cc(NC(=S)N(Cc2ccc(Cl)cc2)Cc2ccc(C(=O)O)cc2)c1	7	-6	2	333	103
Cc1noc(NS(=O)(=O)c2ccc(NS(=O)(=O)c3ccc(C(C)(C)C)cc3)cc2)c1C	·	·	·	·	95
CC(C)(Cc1ccccc1)NC(=O)C(=O)c1cn(CC(=O)N2CCOCC2)c2ccccc12	-3	24	39*	283	115
COc1ccccc1NC(=O)N1CCN(C(=O)c2ccco2)CC1	4	5	5	238	109
O=C(NNC1=C(C(=O)C(F)(F)F)CCC1)c1ccccc1O	21	0	3	222	113
CCOC(=O)NC1(C(F)(F)F)N=C(c2ccccc2)NC1=O (stereo not drawn)	-1	-3	14*	181	?
COc1cc2c(cc1OC)C(COc1ccc([N+](=O)[O-])cc1)N(C(C)=O)CC2 (stereo not drawn)	9	-13	-5	158	106
CC[C@@](C)(NS(=O)(=O)OCC(Cl)(Cl)Cl)c1ccccc1	1	-4	-2	580	97
Cc1ccccc1NC(=O)Cc1nc(COC(=O)c2ncc(Cl)c(Cl)c2Cl)cs1	·	6	·	·	106
Cc1cc(NC(=O)CSc2nnc(-c3ccc(Br)o3)n2Cc2ccccc2)no1	5	13	12*	206	98
Cn1c(N2CCOCC2)nc2c1c(=O)n(Cc1ccc(Cl)c(Cl)c1)c(=O)n2C	1	-3	-3	286	·
COC(=O)CN(n1cnnc1)S(=O)(=O)c1ccccc1Cl	0	-3	-5	67*	105
O=C(Cc1ccc(F)cc1)Nc1cccc(-c2cn3c(n2)SCC3)c1	-5	-20	+	142	91
Cc1cc(NC(=O)CCC(=O)N(C2CC2)C(C(=O)NC(C)(C)C)c2ccccc2Cl)no1 (stereo not drawn)	10	-4	4	820	107
Cn1c(CC(=O)NNC(=O)c2cccnc2)nc2ccccc21	5	5	19*	623	98
COc1cc(C(=O)NCC(=O)OCC(=O)Nc2nnc(-c3ccccc3)o2)cc(OC)c1OC	-1	0	0	365	99
O=C(CCNC(=O)N1CC(=O)Nc2ccccc21)NCc1cccc(Cl)c1	-10	43	-6	103	100
COCCCNc1nc2ccccc2nc1NS(=O)(=O)c1ccc(C)c(C)c1	-9	7	6	76	88
CCCCc1cc(=O)oc2cc(OCC(=O)NCCN3CCOCC3)ccc12	5	3	15*	350	94
CCOC(=O)c1[nH]c2ccccc2c1NC(=O)c1ccc2c(c1)OCO2	-2	12	7	636	-8.4*
CC(C)C1CC(CCNCc2ccc(N(C)C)cc2)(c2ccccc2)CCO1 (stereo not drawn)	0	5	7.2*	385	128
CCOC(=O)c1nn(-c2ccccc2)c(=O)c2c(NC(C)=O)scc12	2	-9	1	365	62*
COc1ccc(NC(=O)CSc2nc3c([nH]c4ccccc43)c(=O)n2C)cc1	-1	2	11*	699	96
CCc1cc2ccc(C)cc2nc1SCC(=O)c1ccc(NC(C)=O)cc1	68*	-5	0	221	94

High-throughput results as filed in PubChem BioAssay.
